Assay results pooled from the literature.
Compare with care: the assays were run in different laboratories.
HDAC6: Protein deacetylase HDAC6 (HDAC6, Homo sapiens, UniProt Q9UBN7)
Dihydroorotate dehydrogenase, mitochondrial, putative: Dihydroorotate dehydrogenase, mitochondrial, putative (Plasmodium vivax, UniProt A5K1N1)
F2: Prothrombin (F2, Homo sapiens, UniProt P00734)
MEP1B: Meprin A subunit beta (MEP1B, Homo sapiens, UniProt Q16820)
GRM7: Metabotropic glutamate receptor 7 (GRM7, Homo sapiens, UniProt Q14831)
CDK7 with cyclin H: Cyclin-dependent kinase 7, with cyclin H (CDK7, Homo sapiens, UniProt P50613)
KCNK18: Potassium channel subfamily K member 18 (KCNK18, Homo sapiens, UniProt Q7Z418)
PDE4D: 3',5'-cyclic-AMP phosphodiesterase 4D (PDE4D, Homo sapiens, UniProt Q08499)

Cc1nc2ccccc2n1Cc1nc(C(=O)NO)co1 — IC50 (HDAC6; enzyme activity; inhibitor): 3.71 µM
Cc1nc(Nc2ccc(C(F)(F)F)cc2)c2c(C(F)(F)F)noc2n1 — IC50 (Dihydroorotate dehydrogenase, mitochondrial, putative; enzyme activity; inhibitor; absorbance): 0.076 µM
Cc1nc2ccc(Cl)cc2c(=O)n1NC(=O)CCl — IC50 (F2; enzyme activity; inhibitor): 83.9 µM
CCOCc1nc(O)c(-c2nnc(Cc3ccc(Cl)cn3)o2)c(O)c1-c1c(OC)cccc1OC — IC50 (5-hydroxytryptamine receptor 1B (HTR1B, Homo sapiens, UniProt P28222); ligand displacement; radioligand): > 30 µM
CN1CCN(c2ccc(Nc3ncc4cc(C#N)c(=O)n(C5CCCC5)c4n3)cc2)CC1 — IC50 (Dual specificity protein kinase TTK (TTK, Homo sapiens, UniProt P33981); enzyme activity; inhibitor): 0.0668 µM
Nc1ccc(-c2ccncc2)cc1NC(=O)N1CCCC1 — IC50 (HDAC6; enzyme activity; inhibitor): > 33.3 µM
O=C(Nc1cccnc1)N1CCC(Cc2cccc(Oc3ccc(C(F)(F)F)cn3)c2)CC1 — IC50 (Liver carboxylesterase 1 (CES1, Homo sapiens, UniProt P23141); enzyme activity; inhibitor): > 10 µM
CNCCCOc1cc2nc(N3CCCN(C)CC3)nc(NC3CCN(C)CC3)c2cc1OC — IC50 (Histone-lysine N-methyltransferase EHMT2 (EHMT2, Homo sapiens, UniProt Q96KQ7); enzyme activity; inhibitor): 0.045 µM
COc1ccc2cc(/C=N/n3c(C)nc4ccc(Br)cc4c3=O)ccc2c1 — IC50 (F2; enzyme activity; inhibitor): 51.9 µM
O=C(CCN(Cc1ccncc1)Cc1ccc2c(c1)OCO2)NO — IC50 (MEP1B; enzyme activity; inhibitor): 8.18 µM
CC/C=C\C/C=C\C/C=C\C/C=C\C/C=C\CCCC(=O)O — IC50 (DNA-directed DNA polymerase (Enterobacteria phage T4, UniProt P04415); enzyme activity; inhibitor): > 100 µM
COc1ccc(-c2nsc(NC(=O)[C@@H]3C[C@H]3C)c2C)cc1 — IC50 (GRM7; calcium signal; antagonist): > 12.5 µM
CC(C)(C)n1nc(-c2cnc3cc(OC4CC4)ccc3c2)c(C(N)=O)c1N — IC50 (Mitogen-activated protein kinase 1 (MAPK1, Homo sapiens, UniProt P28482); cell-free assay): > 10 µM
COc1c(C(=O)/C=C(\O)c2ccccc2)ccc2occc12 — IC50 (CDK7 with cyclin H; enzyme activity; inhibitor; ADP detection): > 100 µM
Cc1nc2ccccc2c(=O)n1NC(=O)CSc1nc2ccccc2c(=O)n1-c1ccccc1 — IC50 (F2; enzyme activity; inhibitor): 5.01 µM
COc1ccc2c(Oc3ccc4c(C(=O)Nc5ccccc5N)cccc4c3)ccnc2c1 — IC50 (Potassium/sodium hyperpolarization-activated cyclic nucleotide-gated channel 4 (HCN4, Homo sapiens, UniProt Q9Y3Q4); ion current; inhibitor): > 10 µM
CC[C@@H](C(=O)Nc1ccc(C(N)=O)c(F)c1)n1cc(OC)c(-c2cc(Cl)ccc2-n2cc(C(F)(F)F)nn2)cc1=O — IC50 (F2; enzyme activity; inhibitor): 6.6 µM
CCCC[C@H](NC(=O)C1CN(C)C1)c1ncc(-c2cc3ccccc3nc2OC)[nH]1 — IC50 (HDAC6; enzyme activity; inhibitor): 1.1 µM
O=C(N[C@@H](Cc1c[nH]c2ccccc12)C(=O)O)c1ccc(Cl)cc1 — IC50 (Free fatty acid receptor 3 (FFAR3, Homo sapiens, UniProt O14843); calcium signal; antagonist): > 25.1 µM
CCOC(=O)C1=C(C)NC(C)=C(C(=O)OC)C1c1cccc([N+](=O)[O-])c1 (stereo not drawn) — IC50 (KCNK18; ion flux; inhibitor): 19.8 µM
COc1ccc(C2=NN(C3CCCCCC3)C(=O)[C@@H]3CC=CC[C@H]23)cc1-c1ccc(C(=O)NCC(N)=O)cc1 (relative stereo) — IC50 (PDE4D; enzyme activity; inhibitor): 0.251 µM
CC(C)=CCC[C@@H](C)c1ccc(C)c(O)c1 — IC50 (UDP-glucuronosyltransferase 2B7 (UGT2B7, Homo sapiens, UniProt P16662); enzyme activity; inhibitor; 1 h): 42.1 µM
COCCOC(=O)C1=C(C)NC(C)=C(C(=O)OC(C)C)C1c1cccc([N+](=O)[O-])c1 (stereo not drawn) — IC50 (Potassium channel subfamily K member 9 (KCNK9, Homo sapiens, UniProt Q9NPC2); ion flux; inhibitor): > 30 µM
Cc1nc(NC2CCc3cc(Cl)ccc3C2)c2c(C)noc2n1 (stereo not drawn) — IC50 (Dihydroorotate dehydrogenase, mitochondrial, putative; enzyme activity; inhibitor; absorbance): 0.058 µM
O=C(CCN(Cc1ccncc1)Cc1ccc(Cl)c(O)c1F)NO — IC50 (MEP1B; enzyme activity; inhibitor): 0.703 µM
COc1cc(/C=N/n2c(C)nc3ccc(Br)cc3c2=O)ccc1O — IC50 (F2; enzyme activity; inhibitor): 42.5 µM
O=C(CCN(Cc1ccc(Cl)cc1F)Cc1ccc(Cl)c(O)c1F)NO — IC50 (MEP1B; enzyme activity; inhibitor): 0.274 µM
Cc1nc(Nc2ccc(S(F)(F)(F)(F)F)cc2)c2c(C(F)(F)F)noc2n1 — IC50 (Dihydroorotate dehydrogenase, mitochondrial, putative; enzyme activity; inhibitor; absorbance): 0.066 µM
Cc1nc2ccc(Br)cc2c(=O)n1/N=C/c1ccc(C(=O)O)cc1 — IC50 (F2; enzyme activity; inhibitor): 48.6 µM
N#Cc1nc(NCc2cccc(-c3cc4ccccc4n3S(=O)(=O)c3ccccc3)c2)c2ncn(CCCO)c2n1 — IC50 (Cathepsin B-like cysteine protease (Trypanosoma brucei, UniProt Q6R7Z5); enzyme activity; inhibitor): > 15 µM
O=C1NC(=O)/C(=C/c2ccc(OCCNc3nc4c(cnn4C4CCCC4)c(=O)[nH]3)c(F)c2)S1 — IC50 (PDE4D; enzyme activity; inhibitor): 0.495 µM
COc1ccc(-c2noc(-c3cc(Cl)ccc3-n3cncn3)n2)c(F)c1OC — IC50 (GRM7; calcium signal; antagonist): > 30 µM
Cc1nc2ccccc2n1Cc1c(F)c(F)c(C(=O)NO)c(F)c1F — IC50 (HDAC6; enzyme activity; inhibitor): 3.5 µM
Cc1ccc(-c2ccc(O)cc2)c(C(=C2C=CC(=O)C=C2)c2ccc(O)cc2)c1C#Cc1ccc(O)cc1 — IC50 (PDE4D; enzyme activity; inhibitor): 0.175 µM
C=CC(=O)Nc1ccc(N2CCC[C@@H](Nc3ncc(Cl)c(-c4c[nH]c5ccccc45)n3)C2)c(F)c1 — IC50 (CDK7 with cyclin H; enzyme activity; inhibitor; FRET): 0.318 µM
COC(=O)C1=C(C)NC(C)=C(C(=O)OCCN(C)Cc2ccccc2)C1c1cccc([N+](=O)[O-])c1 (stereo not drawn) — IC50 (KCNK18; ion flux; inhibitor): 21.9 µM
CN(C)C/C=C/C(=O)Nc1ccc(C(=O)N2CC[C@@H](Nc3ncc(Cl)c(-c4c[nH]c5ccccc45)n3)C2)cc1 — IC50 (CDK7 with cyclin H; enzyme activity; inhibitor; FRET): 0.00633 µM
CCCON(Cc1ccc(C(=O)NO)cc1)C(=O)Nc1ccc(N(C)C)cc1 — IC50 (HDAC6; enzyme activity; inhibitor; fluorescence): 0.022 µM
CC[C@H](C)[C@H](NC(C)=O)C(=O)N[C@@H](CCC(=O)O)C(=O)N[C@H](C(=O)N[C@H](C=O)CC(=O)O)[C@@H](C)O — IC50 (Caspase-10 (CASP10, Homo sapiens, UniProt Q92851); enzyme activity; inhibitor): 0.0125 µM
O=c1cc(-c2ccccc2)oc2c1ccc1ccccc12 — IC50 (CDK7 with cyclin H; enzyme activity; inhibitor; ADP detection): > 100 µM
COc1ccc(-c2nnc(-c3cc(OC(F)(F)F)ccc3-n3ccnc3)o2)cc1OC — IC50 (GRM7; calcium signal; antagonist): 0.6 µM
CC(C)Cc1ncc(Cc2ccc(O)cc2)[nH]c1=O — IC50 (Calpain-1 catalytic subunit (CAPN1, Homo sapiens, UniProt P07384); enzyme activity; inhibitor): 3.9 µM
